# Experimental data taken from the M2OR odorant receptor database.
# Target: T1, OR2L13 (Homo sapiens) (UniProt Q8N349)
# T1 sequence (whole entry): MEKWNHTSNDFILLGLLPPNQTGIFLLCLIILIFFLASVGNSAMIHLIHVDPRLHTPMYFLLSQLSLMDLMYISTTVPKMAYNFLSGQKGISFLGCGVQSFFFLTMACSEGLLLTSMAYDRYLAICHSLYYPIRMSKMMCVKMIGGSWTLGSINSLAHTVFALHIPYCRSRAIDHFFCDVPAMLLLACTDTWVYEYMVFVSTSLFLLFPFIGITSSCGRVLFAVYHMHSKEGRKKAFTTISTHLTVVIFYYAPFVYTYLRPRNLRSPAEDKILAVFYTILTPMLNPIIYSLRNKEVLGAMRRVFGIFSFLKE
# Conditions: stereoisomer not certain
# Method in brief: (§1)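 Whether a receptor–molecule pair is responsive (active) rests on the original authors' judgment that its measured signal was statistically different from baseline. Pairs without that judgment are non-responsive (inactive). Sources used varied assay methods, commonly transient luciferase assays in mammalian cell lines.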
# 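Also: active if original authors judged signal statistically different from baseline.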
row,SMILES,odorant receptor agonist call
1,CC(=O)O,inactive
2,CC1=CCC2CC1C2(C)C (stereo not drawn),inactive
3,C=C(C)C1CC=C(C)CC1 (stereo not drawn),inactive
4,CCCCCCCCCCCCCCCC(=O)OCC,inactive
5,CCCCCCCCCCCCCCCCCC(=O)OCC,inactive
6,CCCCCCCCCCCCO,active
7,CCCCCCCC(=O)OCC,inactive
8,CCCCCCCC(=O)OC,inactive
9,Cc1cnc(C)cn1,inactive
10,CCCO,inactive
11,CCCCCCCCCC(=O)OCC,inactive
12,CCCCC(=O)C(C)=O,inactive
13,CCC(C)CO (stereo not drawn),inactive
14,CCCCCCCCCCCC(=O)OC,inactive
15,COc1ccc2[nH]cc(CCNC(C)=O)c2c1,inactive
16,CCCCCCCCCCCCCCCC(=O)[O-].[H+],inactive
17,Cc1ccc(C(C)C)cc1,inactive
18,CCCCOCC(C)O (stereo not drawn),inactive
19,CCCCCCCCCCCCCCCC(=O)OC,inactive
20,CC(O)C(=O)[O-].[H+] (stereo not drawn),inactive
21,CC(C)=CCCC(C)=CCCC(C)=CCO,inactive
22,CCCCCCCCCCCCCC(=O)O,inactive
23,C=C1CCC2CC1C2(C)C (stereo not drawn),inactive

# Target: T2, OR2M3 (Homo sapiens) (UniProt Q8NG83)
# T2 sequence (whole entry): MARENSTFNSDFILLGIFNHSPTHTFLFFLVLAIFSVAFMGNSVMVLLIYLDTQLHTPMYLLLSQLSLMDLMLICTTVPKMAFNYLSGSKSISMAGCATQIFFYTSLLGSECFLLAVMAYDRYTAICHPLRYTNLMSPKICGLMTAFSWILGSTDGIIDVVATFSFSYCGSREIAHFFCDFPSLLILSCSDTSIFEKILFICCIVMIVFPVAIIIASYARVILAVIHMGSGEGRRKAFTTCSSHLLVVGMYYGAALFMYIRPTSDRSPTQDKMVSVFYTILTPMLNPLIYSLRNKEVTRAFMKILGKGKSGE
# Conditions: stereoisomer not certain
# Method in brief: as §1
row,SMILES,odorant receptor agonist call
1,CC(=O)O,inactive
2,CC1=CCC2CC1C2(C)C (stereo not drawn),inactive
3,C=C(C)C1CC=C(C)CC1 (stereo not drawn),inactive
4,CCC=CCCC=CC=O,inactive
5,SCCc1ccccc1,inactive
6,CCCCCCCC(=O)OCC,inactive
7,C=CC(=O)CCCCC,inactive
8,CC(C)CCCCCCCCCCC=O,inactive
9,CC(=O)C(C)O (stereo not drawn),inactive
10,CC(C)=CC1CC(C)CCO1 (stereo not drawn),inactive
11,CCOC(=O)C=Cc1ccccc1,inactive
12,CCCCCCCCCC(=O)OCC,inactive
13,C=Cc1ccc(O)c(OC)c1,inactive
14,CCC(C)CO (stereo not drawn),inactive
15,CCCCCc1ccccn1,inactive
16,CCCCCC=CCCC=O,inactive
17,C=CC(=C)CCC=C(C)C,inactive
18,CCCCCC1CCC(=O)O1 (stereo not drawn),inactive
19,C=C1CCC2CC1C2(C)C (stereo not drawn),inactive
20,CCC=O,inactive
